From ChEMBL document CHEMBL1799970, “Dipyrimidine amines: a novel class of chemokine receptor type 4 antagonists with high specificity” (J Med Chem, 2010)
Calls of active or inactive are those of the source. No cut-off for these calls is given here. Where a SMILES comes first, the peptide text is derived from it. Bridges are numbered along the chain shown (N, C = ends). [ ]: non-standard residue; d: D form. 2Nal = N[C@@H](Cc1ccc2ccccc2c1)C(=O)O; Cit = NC(=O)NCCC[C@H](N)C(=O)O

Key:
[1] = molecular target: T1, C-X-C chemokine receptor type 4 (Homo sapiens, UniProt P61073); experiment: Antagonist activity at CXCR4 in human MDA-MB-231 cells assessed as inhibition of CXCL12-mediated cell invasion at 10 nM by […] cell invasion assay; assay type: functional, cell-based
[2] = molecular target: T1, C-X-C chemokine receptor type 4; experiment: Displacement of biotinylated-TN14003 from CXCL12 binding site of CXCR4 in human MDA-MB-231 cells assessed as concentration required to inhibit >50% using rhodamine staining; assay type: cell-based
Procedure, shortened: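 MDA-MB-231 cells preincubated with compound at 1, 10, 100, 1000 nM, fixed in 4% formaldehyde, incubated with 50 nM biotinylated peptide antagonist then streptavidin-rhodamine; EC is lowest concentration blocking >50% of binding.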

[3] = molecular target: T1, C-X-C chemokine receptor type 4; experiment: Antagonist activity at CXCR4 in human MDA-MB-231 cells assessed as inhibition of CXCL12-mediated cell invasion at 100 nM by […] cell invasion assay; assay type: functional, cell-based
[4] = tested on: Mus musculus; experiment: Antiinflammatory activity in C57BL/6L mouse assessed as inhibition of carrageenan-induced paw edema at 10 mg/kg, ip administered 30 mins before carrageenan challenge measured after 76 hrs; assay type: functional; conditions: for inhibition in vivo at 10 mg/kg: route intraperitoneal
[5] = tested on: MDA-MB-231; experiment: Antiangiogenic activity against human MDA-MB-231 cells xenografted in nude mouse assessed as hemoglobin level at 10 mg/kg, sc measured after 10 days by […] plug assay; assay type: functional; conditions: route subcutaneous; for inhibition in vivo at 10 mg/kg: Mus musculus, MDA-MB-231, sc, 240 h
Procedure, shortened: (§1)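 Nude mice, two s.c. flank plugs each (6 mice/group): 2×10^5 MDA-MB-231 cells in 0.5 mL growth factor-reduced Matrigel with compound mixed at 1 µM. From next day, daily s.c. dosing between plugs (10 mg/kg; peptide 300 µg/kg). Day 10 plugs excised, homogenized in water; supernatant with Drabkin's solution, 52 °C 10 min then RT 20 min, A540.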

[6] = molecular target: C-C chemokine receptor type 5 (Homo sapiens) (UniProt P51681); experiment: Antagonist activity at human CCR5 expressed in human U87 cells expressing CD4 assessed as inhibition of CCL5-induced cAMP production pretreated for 15 mins before forskolin challenge by TR-FRET analysis; assay type: functional, cell-based; conditions: U-87MG ATCC
Procedure, shortened: (§2)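 U87CD4CCR3 or U87CD4CCR5 cells pretreated with compound 15 min at room temperature, then stimulated with 150 ng/mL CCL5 in presence of 5 µM forskolin; cAMP measured by TR-FRET LANCE kit.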

[7] = molecular target: T2, C-C chemokine receptor type 3 (Homo sapiens) (UniProt P51677); experiment: Antagonist activity at human CCR3 expressed in human U87 cells expressing CD4 assessed as inhibition of CCL5-induced cAMP production pretreated for 15 mins before forskolin challenge by TR-FRET analysis; assay type: functional, cell-based; conditions: U-87MG ATCC; procedure, shortened: as §2
T2 sequence (whole entry): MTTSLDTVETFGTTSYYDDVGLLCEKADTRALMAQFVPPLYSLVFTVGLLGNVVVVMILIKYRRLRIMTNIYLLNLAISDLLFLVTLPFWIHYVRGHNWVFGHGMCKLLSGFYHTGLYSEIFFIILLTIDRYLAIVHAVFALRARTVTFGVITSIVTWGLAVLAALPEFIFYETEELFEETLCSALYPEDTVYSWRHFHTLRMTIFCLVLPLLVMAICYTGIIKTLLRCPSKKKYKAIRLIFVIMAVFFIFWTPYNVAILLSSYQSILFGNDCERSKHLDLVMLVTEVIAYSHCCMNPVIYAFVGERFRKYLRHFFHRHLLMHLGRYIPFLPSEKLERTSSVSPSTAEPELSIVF

[8] = tested on: Mus musculus; experiment: Protection against bleomycin-induced lung injury in mouse assessed as decrease in lung fibrosis at 10 mg/kg, ip administered 1 day before bleomycin treatment and daily for 20 days by hematoxylin and eosin staining; assay type: functional; set-up: scale not given: the % may be the effect or the level left; conditions: route intraperitoneal
Procedure, shortened: (§3)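 Mice, 10/group, anesthetized with isoflurane; 4 U/kg bleomycin in 100 µL PBS instilled intratracheally. Dosing i.p. (10 mg/kg, 300 µg/kg, or saline) from 1 day before bleomycin, daily for 20 days. Lungs harvested day 20, H&E-stained sections examined microscopically.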

[9] = tested on: Mus musculus; experiment: Protection against bleomycin-induced lung injury in mouse assessed as decrease in alveolar structural distortion at 10 mg/kg, ip administered 1 day before bleomycin treatment and daily for 20 days by hematoxylin and eosin staining; assay type: functional, organism-based; set-up: dose 10 mg/kg; procedure, shortened: as §3
[10] = molecular target: T1, C-X-C chemokine receptor type 4; experiment: Antagonist activity at human CXCR4 expressed in human U87 cells expressing CD4 assessed as inhibition of CXCL12-induced cAMP production pretreated for 15 mins before forskolin challenge by TR-FRET analysis; assay type: functional, cell-based, U-87MG ATCC
[11] = tested on: Mus musculus; experiment: Protection against bleomycin-induced lung injury in mouse assessed as decrease in interstitial structural distortion at 10 mg/kg, ip administered 1 day before bleomycin treatment and daily for 20 days by hematoxylin and eosin staining; assay type: functional, organism-based; set-up: dose 10 mg/kg; procedure, shortened: as §3
[12] = Antimetastatic activity against HGF/TGF-beta/CXCR4/MMP2 expressing human OMM 2.3 cells xenografted in nude mouse eye assessed as decrease in number of hepatic micrometastases at 10 mg/kg, ip administered 3 days after tumor implantation QD for 28 days by hematoxylin and eosin staining; assay type: functional; set-up: scale not given: the % may be the effect or the level left; conditions: route intraperitoneal
Procedure, shortened: (§4)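 Female nude mice, 10/group; 1×10^6 OMM2.3 cells into posterior chamber of right eye day 0. Daily i.p. dosing (10 mg/kg or 300 µg/kg in 0.1 mL 45% cyclodextrin) from day 3; vehicle controls; tumor eyes enucleated day 7. Day 28 livers formalin-fixed, H&E; micrometastases (<100 µm) counted in six central sections, averaged per section.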

[13] = Half life in iv dosed mouse; assay type: ADME, organism-based; conditions: in vivo
[14] = tested on: Mus musculus; experiment: Protection against bleomycin-induced lung injury in mouse assessed as decrease in lung fibrosis at 300 ug/kg, ip administered 1 day before bleomycin treatment and daily for 20 days by hematoxylin and eosin staining; assay type: functional; set-up: scale not given: the % may be the effect or the level left; procedure, shortened: as §3
[15] = Antimetastatic activity against HGF/TGF-beta/CXCR4/MMP2 expressing human OMM 2.3 cells xenografted in nude mouse eye assessed as decrease in number of hepatic micrometastases at 300 ug/kg, ip administered 3 days after tumor implantation QD for 28 days by hematoxylin and eosin staining; assay type: functional; set-up: scale not given: the % may be the effect or the level left; procedure, shortened: as §4
[16] = tested on: Mus musculus; experiment: Antiinflammatory activity in C57BL/6L mouse assessed as inhibition of carrageenan-induced paw edema at 300 ug/kg, ip administered 30 mins before carrageenan challenge measured after 76 hrs; assay type: functional, organism-based
[17] = tested on: Mus musculus; experiment: Protection against bleomycin-induced lung injury in mouse assessed as decrease in interstitial structural distortion at 300 ug/kg, ip administered 1 day before bleomycin treatment and daily for 20 days by hematoxylin and eosin staining; assay type: functional, organism-based; procedure, shortened: as §3
[18] = tested on: Mus musculus; experiment: Protection against bleomycin-induced lung injury in mouse assessed as decrease in alveolar structural distortion at 300 ug/kg, ip administered 1 day before bleomycin treatment and daily for 20 days by hematoxylin and eosin staining; assay type: functional, organism-based; procedure, shortened: as §3
[19] = tested on: MDA-MB-231; experiment: Antiangiogenic activity against human MDA-MB-231 cells xenografted in nude mouse assessed as hemoglobin level at 300 ug/kg, sc measured after 10 days by […] plug assay; assay type: functional, organism-based; procedure, shortened: as §1

T1 sequence (P61073 whole entry): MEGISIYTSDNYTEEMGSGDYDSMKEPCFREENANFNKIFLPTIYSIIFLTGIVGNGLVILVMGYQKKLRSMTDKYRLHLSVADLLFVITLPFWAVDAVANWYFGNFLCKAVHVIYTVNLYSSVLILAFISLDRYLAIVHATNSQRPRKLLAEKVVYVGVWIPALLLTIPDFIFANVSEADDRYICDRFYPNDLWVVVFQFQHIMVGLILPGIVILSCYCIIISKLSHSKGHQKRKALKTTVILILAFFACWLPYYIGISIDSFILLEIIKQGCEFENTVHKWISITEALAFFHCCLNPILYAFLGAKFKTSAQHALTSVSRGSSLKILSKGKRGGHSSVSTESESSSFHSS
C-C chemokine receptor type 5 (Homo sapiens), sequence (P51681 whole entry, looked up): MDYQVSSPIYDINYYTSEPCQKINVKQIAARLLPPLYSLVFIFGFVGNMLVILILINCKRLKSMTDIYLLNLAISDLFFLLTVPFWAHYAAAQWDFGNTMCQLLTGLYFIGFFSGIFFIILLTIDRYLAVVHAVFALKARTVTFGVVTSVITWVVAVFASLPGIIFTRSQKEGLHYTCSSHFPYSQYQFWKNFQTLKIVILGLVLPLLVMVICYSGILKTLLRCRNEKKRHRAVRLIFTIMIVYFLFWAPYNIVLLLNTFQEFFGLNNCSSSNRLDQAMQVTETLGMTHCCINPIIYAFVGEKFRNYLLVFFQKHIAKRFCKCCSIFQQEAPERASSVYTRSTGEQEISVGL

Row | inhibition [1] | EC [2] | inhibition [3] | SMILES | inhibition in vivo at 10 mg/kg [4] | further results
1 | 57% | 1 nM | 82% | c1cnc(NCc2ccc(CNc3ccc(N4CCCC4)cc3)cc2)nc1 | – | –
2 | 41% | 10 nM | 78% | c1cnc(NCc2ccc(CNc3cccc(N4CCCC4)c3)cc2)nc1 | – | –
3 | 100% | 1 nM | 100% | Clc1cccc(NCc2ccc(CNc3ncccn3)cc2)n1 | > 50% | inhibition in vivo at 10 mg/kg [5]: > 30%
4 | 61% | 100 nM | 73% | c1cnc(NCc2ccc(CNc3ccccc3N3CCCC3)cc2)nc1 | – | –
5 | 61% | 10 nM | 82% | Clc1nc(Cl)nc(NCc2ccc(CNc3nc(Cl)nc(Cl)n3)cc2)n1 | – | –
6 | 45% | 100 nM | 68% | Fc1ccc(NCc2ccc(CNc3ccc(F)cn3)cc2)nc1 | – | –
7 | 84% | 1 nM | 100% | Fc1cnc(Cl)nc1NCc1ccc(CNc2ccnc(NCCN3CCOCC3)n2)cc1 | > 50% | inhibition [6]: inactive; inhibition [7]: inactive; Activity [8]: 55%; Activity [9]: Active; IC50 [10]: 0.8 nM; Activity [11]: Active; Activity [12]: 50%; Activity [5]: 70%; half-life [13]: 15 min
8 | 82% | 10 nM | 100% | Clc1ccc(NCc2ccc(CNc3ncccn3)cc2)nc1 | 20% | –
9 | 34% | 1 nM | 95% | CCOCCN1CCN(C(=O)c2cnc(NCc3ccc(CNc4ncc(F)cn4)cc3)nc2C(F)(F)F)CC1 | 20% | inhibition [6]: inactive; inhibition [7]: inactive; IC50 [10]: 5.4 nM; inhibition in vivo at 10 mg/kg [5]: > 30%
10 | 58% | 100 nM | 64% | c1ccc(NCc2ccc(CNc3ncccn3)cc2)nc1 | – | –
11 | – | – | – | c1ccc(NCc2ccc(CNc3ncccn3)cc2)cc1 | 20% | –
12 | 55% | 100 nM | 85% | Fc1cccc(NCc2ccc(CNc3cccc(F)n3)cc2)n1 | – | –
13 | 77% | 1 nM | 100% | COc1ncc(F)c(NCc2ccc(CNc3nc(OC)ncc3F)cc2)n1 | 20% | –
14 | – | – | – | c1ccc(NCc2ccc(CNc3ccccn3)cc2)nc1 | – | inhibition [6]: inactive; inhibition [7]: inactive; IC50 [10]: 1.8 nM; inhibition [4]: Active
15 | 73% | 1 nM | 93% | Fc1cnc(NCc2ccc(CNc3nccc(C(F)(F)F)n3)cc2)nc1 | 20% | inhibition in vivo at 10 mg/kg [5]: > 30%
16 | – | – | – | N=C(N)NCCC[C@H](NC(=O)[C@@H]1CSSC[C@H](NC(=O)[C@H](Cc2ccc3ccccc3c2)NC(=O)[C@H](CCCNC(=N)N)NC(=O)[C@@H](N)CCCNC(=N)N)C(=O)N[C@@H](Cc2ccc(O)cc2)C(=O)N[C@@H](CCCNC(N)=O)C(=O)N[C@@H](CCCCN)C(=O)N[C@H](CCCCN)C(=O)N2CCC[C@H]2C(=O)N[C@@H](Cc2ccc(O)cc2)C(=O)N[C@@H](CCCNC(=N)N)C(=O)N[C@@H](CCCNC(N)=O)C(=O)N1)C(N)=O (H-RR[2Nal]CY[Cit]K[dK]PYR[Cit]CR-NH2; disulfide 4-13) | – | Activity [14]: 85%; Activity [15]: 50%; inhibition [16]: Active; Activity [17]: Active; Activity [18]: Active; inhibition [19]: Active
17 | 41% | – | 62% | Fc1ccccc1NCc1ccc(CNc2ncccn2)cc1 | – | –
18 | 24% | 10 nM | 65% | COc1nccc(NCc2ccc(CNc3ccnc(OC)n3)cc2)n1 | – | inhibition in vivo at 10 mg/kg [5]: > 30%
19 | 65% | 1 nM | 81% | Fc1nccc(NCc2ccc(CNc3ccnc(F)n3)cc2)n1 | – | –
20 | 75% | 1 nM | 75% | Fc1cnc(NCc2ccc(CNc3ncc(F)cn3)cc2)nc1 | – | –
21 | 54% | – | 64% | c1ccc(NCc2ccc(CNc3ccccc3)cc2)cc1 | – | –
22 | 32% | 100 nM | 58% | Fc1ccccc1NCc1ccc(CNc2ccccc2F)cc1 | – | –
23 | 53% | – | 80% | Fc1cccc(NCc2ccc(CNc3ncccn3)cc2)n1 | > 50% | inhibition in vivo at 10 mg/kg [5]: > 30%
